A short description of assay [1]: ABTS radical cation scavenging activity. An outline of the steps:
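ABTS radical cation formed by mixing aqueous 7 mmol/L ABTS and 2.45 mmol/L potassium persulfate 1:1 and keeping in the dark 6 h at room temperature. The radical was diluted in ethanol and equilibrated at 30 °C. Test compound aliquots at 20, 40, 60, 80 and 100 µg/mL were added, incubated 30 °C for 20 min, and read at 734 nm with BHA as reference. Scavenging % = (Ac − Aa)/Ac × 100. Results given as mean ± SD.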

Assay [2] is described as follows: DPPH free radical scavenging activity. An outline of the steps:
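Test compound aliquots at 20, 40, 60, 80 and 100 µg/mL were added to 0.004% DPPH solution, and absorbance was read at 520 nm after 30 min. BHA served as reference and methanol as control. Inhibition % = (Ao − At)/Ao × 100, with Ao the control absorbance. Results given as mean ± SD.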
(The DPPH test is a chemical assay of radical scavenging.)

≈ marks a conversion by molar mass, not a printed value.

Consider `COc1ccc(O)c(C(C)(C)C)c1` [BHA, butylated hydroxyanisole], for which, in assay [1] (at 100 µg/mL concentration), the “ABTS scavenging property (%)” value is on record as 98.20 ± 4.60%. Moreover, the “IC50, ABTS radical scavenging” value in assay [1] (mean of three replicates) came to 28.70 ± 5.20 µg/mL (≈ 159 µM). Also, the “DPPH free radical scavenging property (%)” value in assay [2] (at 100 µg/mL) came to 93.4 ± 1.6%. Further, the “IC50, DPPH free radical scavenging” value in assay [2] (mean of three replicates) turned out to be 34.50 ± 6.20 µg/mL (≈ 191 µM).

These data come from PMC6598219 (Saudi Pharmaceutical Journal : SPJ, 2019).
